Results published in ChEMBL document CHEMBL3758117, “Discovery of indeno[1,2-b]quinoxaline derivatives as potential anticancer agents” (Eur J Med Chem, 2016).
Active and inactive are the calls of the source. The calls are words filed in the database; no cut-off is given here.

test system: Escherichia coli; experiment: Binding affinity to Escherichia coli negative supercoiled pBR322 DNA at 10 uM after 12 hrs by ethidium bromide staining based agarose gel electrophoresis; conditions: not given
How it was run: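 Negatively supercoiled pBR322 (400 ng) in TE buffer pH 8.0 was incubated with compound at 10 μM for 12 h at room temperature. Loading buffer with sarkosyl was added. Samples were run on 1% agarose at 6 V/cm for 2.5 h in TAE pH 8.5, stained with ethidium bromide and photographed under UV.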

| SMILES | Activity |
| --- | --- |
| CN(C)CCCO/N=C1\c2ccccc2-c2nc3c(C(=O)NCCN(C)C)cccc3nc21.Cl | Active |
| CN(C)CCCO/N=C1\c2ccccc2-c2nc3c(CN(C)C)cccc3nc21.Cl | Active |
| O=C1c2ccccc2-c2nc3ccccc3nc21 | inactive |
| CN(C)CCCO/N=C1\c2ccccc2-c2nc3c(CN4CCCCC4)cccc3nc21.Cl | Active |
| O=C1c2ccccc2-c2nc3c(CN4CCOCC4)cccc3nc21 | inactive |

test system: MDA-MB-231; experiment: Antiproliferative activity against human MDA-MB-231 cells after 72 hrs by XTT assay; assay type: functional, cell-based; conditions: MDA-MB-231, 72 h
How it was run: (§1)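 Cells kept as monolayers in DMEM with 10% FBS, penicillin, streptomycin and amphotericin at 37°C, 5% CO2. Seeded at 5 x 10³ cells/well and exposed to compound for 72 h in medium with 10% FBS. XTT plus electron-coupling reagent added, 4 h at 37°C, absorbance read at 492 nm. Percent of control growth uses mean absorbance (n = 3). The 50% value is taken from the linear portion of the curve.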

| SMILES | IC50 [nM] |
| --- | --- |
| CN(C)CCCO/N=C1\c2ccccc2-c2nc3c(C(=O)NCCN(C)C)cccc3nc21.Cl | 670 |
| CN(C)CCCO/N=C1\c2ccccc2-c2nc3c(CN(C)C)cccc3nc21.Cl | 900 |
| O=C1c2ccccc2-c2nc3ccccc3nc21 | > 10000 |
| CN(C)CCCO/N=C1\c2ccccc2-c2nc3c(CN4CCCCC4)cccc3nc21.Cl | 660 |
| O=C1c2ccccc2-c2nc3c(CN4CCOCC4)cccc3nc21 | > 10000 |

test system: not listed separately; experiment: Antiproliferative activity against human H1299 cells after 72 hrs by XTT assay; assay type: functional, cell-based; conditions: NCI-H1299, 72 h; how it was run: as §1

| SMILES | IC50 [µM] |
| --- | --- |
| CN(C)CCCO/N=C1\c2ccccc2-c2nc3c(C(=O)NCCN(C)C)cccc3nc21.Cl | 6.88 |
| CN(C)CCCO/N=C1\c2ccccc2-c2nc3c(CN(C)C)cccc3nc21.Cl | 0.81 |
| O=C1c2ccccc2-c2nc3ccccc3nc21 | > 10 |
| CN(C)CCCO/N=C1\c2ccccc2-c2nc3c(CN4CCCCC4)cccc3nc21.Cl | 0.83 |
| O=C1c2ccccc2-c2nc3c(CN4CCOCC4)cccc3nc21 | > 10 |

test system: not listed separately; experiment: Antiproliferative activity against human PC3 cells after 72 hrs by XTT assay; assay type: functional, cell-based; conditions: PC-3, 72 h; how it was run: as §1

| SMILES | IC50 [nM] |
| --- | --- |
| CN(C)CCCO/N=C1\c2ccccc2-c2nc3c(C(=O)NCCN(C)C)cccc3nc21.Cl | 890 |
| CN(C)CCCO/N=C1\c2ccccc2-c2nc3c(CN(C)C)cccc3nc21.Cl | 780 |
| O=C1c2ccccc2-c2nc3ccccc3nc21 | > 10000 |
| CN(C)CCCO/N=C1\c2ccccc2-c2nc3c(CN4CCCCC4)cccc3nc21.Cl | 910 |
| O=C1c2ccccc2-c2nc3c(CN4CCOCC4)cccc3nc21 | > 10000 |

test system: not listed separately; experiment: Antiproliferative activity against human HuH7 cells after 72 hrs by XTT assay; assay type: functional, cell-based; conditions: Huh-7, 72 h; how it was run: as §1

| SMILES | IC50 [nM] |
| --- | --- |
| CN(C)CCCO/N=C1\c2ccccc2-c2nc3c(C(=O)NCCN(C)C)cccc3nc21.Cl | 830 |
| CN(C)CCCO/N=C1\c2ccccc2-c2nc3c(CN(C)C)cccc3nc21.Cl | 750 |
| O=C1c2ccccc2-c2nc3ccccc3nc21 | > 10000 |
| CN(C)CCCO/N=C1\c2ccccc2-c2nc3c(CN4CCCCC4)cccc3nc21.Cl | 630 |
| O=C1c2ccccc2-c2nc3c(CN4CCOCC4)cccc3nc21 | > 10000 |

test system: MRC5; experiment: Antiproliferative activity against human MRC5 cells after 72 hrs by XTT assay; assay type: cell-based; conditions: MRC5, 72 h; how it was run: as §1

| SMILES | IC50 [µM] |
| --- | --- |
| CN(C)CCCO/N=C1\c2ccccc2-c2nc3c(C(=O)NCCN(C)C)cccc3nc21.Cl | 9 |
| CN(C)CCCO/N=C1\c2ccccc2-c2nc3c(CN(C)C)cccc3nc21.Cl | 0.88 |
| O=C1c2ccccc2-c2nc3ccccc3nc21 | 85.3 |
| CN(C)CCCO/N=C1\c2ccccc2-c2nc3c(CN4CCCCC4)cccc3nc21.Cl | 0.89 |
| O=C1c2ccccc2-c2nc3c(CN4CCOCC4)cccc3nc21 | 95.7 |

test system: MRC5; experiment: Selectivity index, ratio of IC50 for human MRC5 cells to IC50 for human MDA-MB-231 cells; assay type: functional; conditions: not given

| SMILES | Ratio IC50 |
| --- | --- |
| CN(C)CCCO/N=C1\c2ccccc2-c2nc3c(C(=O)NCCN(C)C)cccc3nc21.Cl | 13.43 |
| CN(C)CCCO/N=C1\c2ccccc2-c2nc3c(CN(C)C)cccc3nc21.Cl | 0.98 |
| CN(C)CCCO/N=C1\c2ccccc2-c2nc3c(CN4CCCCC4)cccc3nc21.Cl | 1.35 |

test system: not listed separately; experiment: Selectivity index, ratio of IC50 for human MRC5 cells to IC50 for human H1299 cells; assay type: functional; conditions: not given

| SMILES | Ratio IC50 |
| --- | --- |
| CN(C)CCCO/N=C1\c2ccccc2-c2nc3c(C(=O)NCCN(C)C)cccc3nc21.Cl | 1.31 |
| CN(C)CCCO/N=C1\c2ccccc2-c2nc3c(CN(C)C)cccc3nc21.Cl | 1.09 |
| CN(C)CCCO/N=C1\c2ccccc2-c2nc3c(CN4CCCCC4)cccc3nc21.Cl | 1.07 |

test system: MRC5; experiment: Selectivity index, ratio of IC50 for human MRC5 cells to IC50 for human PC3 cells; assay type: functional; conditions: not given

| SMILES | Ratio IC50 |
| --- | --- |
| CN(C)CCCO/N=C1\c2ccccc2-c2nc3c(C(=O)NCCN(C)C)cccc3nc21.Cl | 10.11 |
| CN(C)CCCO/N=C1\c2ccccc2-c2nc3c(CN(C)C)cccc3nc21.Cl | 1.13 |
| CN(C)CCCO/N=C1\c2ccccc2-c2nc3c(CN4CCCCC4)cccc3nc21.Cl | 0.98 |

test system: Huh-7; experiment: Selectivity index, ratio of IC50 for human MRC5 cells to IC50 for human HuH7 cells; assay type: functional; conditions: not given

| SMILES | Ratio IC50 |
| --- | --- |
| CN(C)CCCO/N=C1\c2ccccc2-c2nc3c(C(=O)NCCN(C)C)cccc3nc21.Cl | 10.84 |
| CN(C)CCCO/N=C1\c2ccccc2-c2nc3c(CN(C)C)cccc3nc21.Cl | 1.17 |
| CN(C)CCCO/N=C1\c2ccccc2-c2nc3c(CN4CCCCC4)cccc3nc21.Cl | 1.41 |

target: T1, DNA topoisomerase 1 (Homo sapiens) (UniProt P11387); experiment: Inhibition of human DNA topoisomerase 1-mediated relaxation of supercoiled pBR322 DNA at 100 uM after 30 mins by ethidium bromide staining based agarose gel electrophoresis; conditions: not given
T1 sequence (whole entry): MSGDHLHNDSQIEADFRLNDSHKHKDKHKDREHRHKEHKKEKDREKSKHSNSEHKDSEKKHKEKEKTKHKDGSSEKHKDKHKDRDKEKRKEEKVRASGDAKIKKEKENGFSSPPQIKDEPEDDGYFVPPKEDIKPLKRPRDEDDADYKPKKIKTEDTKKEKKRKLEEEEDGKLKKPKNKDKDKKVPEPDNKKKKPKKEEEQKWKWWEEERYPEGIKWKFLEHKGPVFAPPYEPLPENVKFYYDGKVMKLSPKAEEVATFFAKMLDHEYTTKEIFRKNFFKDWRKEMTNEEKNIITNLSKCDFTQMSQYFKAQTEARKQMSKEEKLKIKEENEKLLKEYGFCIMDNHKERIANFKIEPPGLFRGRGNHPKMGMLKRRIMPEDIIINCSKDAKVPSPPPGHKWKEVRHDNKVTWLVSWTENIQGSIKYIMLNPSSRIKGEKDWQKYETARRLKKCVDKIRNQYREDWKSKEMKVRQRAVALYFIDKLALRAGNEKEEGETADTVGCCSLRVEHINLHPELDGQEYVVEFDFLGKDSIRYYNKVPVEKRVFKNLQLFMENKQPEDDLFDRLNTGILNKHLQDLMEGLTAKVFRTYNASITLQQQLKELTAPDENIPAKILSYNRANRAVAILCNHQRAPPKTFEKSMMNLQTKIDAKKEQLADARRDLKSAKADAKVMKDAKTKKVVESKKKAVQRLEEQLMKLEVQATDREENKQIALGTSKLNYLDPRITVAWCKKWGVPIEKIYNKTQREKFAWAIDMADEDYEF
How it was run: (§2)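 Human topo I or topo II (2 units) was reacted with 0.2 μg supercoiled pBR322 in 20 μl Tris-HCl pH 7.5 containing KCl, DTT, EDTA, MgCl2 and BSA, with DMSO held at 0.5%, for 30 min at 37°C. The reaction was stopped with SDS. Samples were run on 1% agarose in Tris-acetate/EDTA at 1.5 V/cm for 2-3 h and stained with ethidium bromide. Relaxation was quantified by densitometry of the supercoiled band area.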

| SMILES | topoisomerase 1 inhibition (active/inactive) |
| --- | --- |
| CN(C)CCCO/N=C1\c2ccccc2-c2nc3c(C(=O)NCCN(C)C)cccc3nc21.Cl | Active |
| CN(C)CCCO/N=C1\c2ccccc2-c2nc3c(CN(C)C)cccc3nc21.Cl | Active |
| CN(C)CCCO/N=C1\c2ccccc2-c2nc3c(CN4CCCCC4)cccc3nc21.Cl | Active |
| O=C1c2ccccc2-c2nc3c(CN4CCOCC4)cccc3nc21 | inactive |

target: T1, DNA topoisomerase 1 (Homo sapiens); experiment: Inhibition of human DNA topoisomerase 1-mediated relaxation of supercoiled pBR322 DNA at 10 uM after 30 mins by ethidium bromide staining based agarose gel electrophoresis; conditions: not given; how it was run: as §2

| SMILES | inhibition |
| --- | --- |
| CN(C)CCCO/N=C1\c2ccccc2-c2nc3c(C(=O)NCCN(C)C)cccc3nc21.Cl | Active |
| CN(C)CCCO/N=C1\c2ccccc2-c2nc3c(CN(C)C)cccc3nc21.Cl | Active |
| CN(C)CCCO/N=C1\c2ccccc2-c2nc3c(CN4CCCCC4)cccc3nc21.Cl | Active |

target: DNA topoisomerase 2-alpha (Homo sapiens) (UniProt P11388); experiment: Inhibition of human DNA topoisomerase 2-mediated relaxation of supercoiled pBR322 DNA at 100 uM after 30 mins by ethidium bromide staining based agarose gel electrophoresis; conditions: not given; how it was run: as §2
Sequence (P11388 whole entry): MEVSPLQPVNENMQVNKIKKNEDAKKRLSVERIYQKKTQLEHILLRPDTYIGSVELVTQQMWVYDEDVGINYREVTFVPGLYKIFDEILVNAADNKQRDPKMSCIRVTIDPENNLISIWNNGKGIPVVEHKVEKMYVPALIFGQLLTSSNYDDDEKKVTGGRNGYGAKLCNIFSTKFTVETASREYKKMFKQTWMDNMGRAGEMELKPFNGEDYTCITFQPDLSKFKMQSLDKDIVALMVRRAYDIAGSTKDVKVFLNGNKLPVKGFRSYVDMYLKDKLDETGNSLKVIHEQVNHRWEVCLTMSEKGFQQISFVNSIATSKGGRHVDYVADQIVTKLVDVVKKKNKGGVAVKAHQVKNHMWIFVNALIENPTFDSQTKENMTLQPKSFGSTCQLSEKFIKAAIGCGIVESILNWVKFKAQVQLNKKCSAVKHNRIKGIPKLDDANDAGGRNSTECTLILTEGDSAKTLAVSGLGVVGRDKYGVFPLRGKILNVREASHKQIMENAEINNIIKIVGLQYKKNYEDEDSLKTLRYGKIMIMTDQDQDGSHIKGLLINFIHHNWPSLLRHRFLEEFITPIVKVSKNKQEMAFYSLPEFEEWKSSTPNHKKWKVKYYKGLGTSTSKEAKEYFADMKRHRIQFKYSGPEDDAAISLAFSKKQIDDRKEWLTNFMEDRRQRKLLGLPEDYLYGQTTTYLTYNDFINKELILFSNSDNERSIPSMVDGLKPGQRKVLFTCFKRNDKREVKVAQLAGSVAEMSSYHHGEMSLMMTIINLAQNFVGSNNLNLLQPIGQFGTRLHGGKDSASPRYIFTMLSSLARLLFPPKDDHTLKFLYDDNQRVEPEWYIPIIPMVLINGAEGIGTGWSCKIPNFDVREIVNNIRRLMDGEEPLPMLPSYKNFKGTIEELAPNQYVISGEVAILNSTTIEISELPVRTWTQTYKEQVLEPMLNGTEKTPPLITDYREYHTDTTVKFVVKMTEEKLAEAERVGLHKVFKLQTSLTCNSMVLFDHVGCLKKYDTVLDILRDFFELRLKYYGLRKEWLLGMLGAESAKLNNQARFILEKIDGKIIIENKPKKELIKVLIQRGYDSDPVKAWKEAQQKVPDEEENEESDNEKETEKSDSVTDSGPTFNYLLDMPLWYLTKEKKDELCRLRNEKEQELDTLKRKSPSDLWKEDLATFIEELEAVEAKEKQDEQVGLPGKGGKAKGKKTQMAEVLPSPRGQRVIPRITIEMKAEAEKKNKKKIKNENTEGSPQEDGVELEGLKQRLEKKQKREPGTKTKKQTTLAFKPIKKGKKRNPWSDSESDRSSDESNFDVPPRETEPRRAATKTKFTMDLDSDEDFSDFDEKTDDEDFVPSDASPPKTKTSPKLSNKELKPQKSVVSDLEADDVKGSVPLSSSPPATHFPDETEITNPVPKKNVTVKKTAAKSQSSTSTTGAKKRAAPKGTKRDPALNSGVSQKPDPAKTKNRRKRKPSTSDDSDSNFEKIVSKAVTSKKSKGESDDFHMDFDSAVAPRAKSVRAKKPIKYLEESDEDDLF

| SMILES | inhibition call (active/not active) |
| --- | --- |
| CN(C)CCCO/N=C1\c2ccccc2-c2nc3c(C(=O)NCCN(C)C)cccc3nc21.Cl | Active |
| CN(C)CCCO/N=C1\c2ccccc2-c2nc3c(CN(C)C)cccc3nc21.Cl | Active |
| CN(C)CCCO/N=C1\c2ccccc2-c2nc3c(CN4CCCCC4)cccc3nc21.Cl | Active |
| O=C1c2ccccc2-c2nc3c(CN4CCOCC4)cccc3nc21 | inactive |

target: DNA topoisomerase 2-alpha (Homo sapiens) (UniProt P11388); experiment: Inhibition of human DNA topoisomerase 2-mediated relaxation of supercoiled pBR322 DNA at 10 uM after 30 mins by ethidium bromide staining based agarose gel electrophoresis; conditions: not given; how it was run: as §2

| SMILES | topoisomerase 2 inhibition (active/not active) |
| --- | --- |
| CN(C)CCCO/N=C1\c2ccccc2-c2nc3c(C(=O)NCCN(C)C)cccc3nc21.Cl | Active |
| CN(C)CCCO/N=C1\c2ccccc2-c2nc3c(CN(C)C)cccc3nc21.Cl | inactive |
| CN(C)CCCO/N=C1\c2ccccc2-c2nc3c(CN4CCCCC4)cccc3nc21.Cl | inactive |
